In ChEMBL document CHEMBL1122206, “Use of adenine nucleotide derivatives to assess the potential of exo-active-site-directed reagents as species- or isozyme-specific enzyme inactivators. 5. Interactions of adenosine 5'-triphosphate derivatives with rat pyruvate kinases, Escherichia coli thymidine kinase, and yeast and rat …” (1982):

Tests used:
[1] = molecular target: T1, Hexokinase-3 (Rattus norvegicus) (UniProt P27926); assay: Substrate activity for rat hexokinase III as 1:1 Mg complex at 5.0 mM
T1 sequence (whole entry): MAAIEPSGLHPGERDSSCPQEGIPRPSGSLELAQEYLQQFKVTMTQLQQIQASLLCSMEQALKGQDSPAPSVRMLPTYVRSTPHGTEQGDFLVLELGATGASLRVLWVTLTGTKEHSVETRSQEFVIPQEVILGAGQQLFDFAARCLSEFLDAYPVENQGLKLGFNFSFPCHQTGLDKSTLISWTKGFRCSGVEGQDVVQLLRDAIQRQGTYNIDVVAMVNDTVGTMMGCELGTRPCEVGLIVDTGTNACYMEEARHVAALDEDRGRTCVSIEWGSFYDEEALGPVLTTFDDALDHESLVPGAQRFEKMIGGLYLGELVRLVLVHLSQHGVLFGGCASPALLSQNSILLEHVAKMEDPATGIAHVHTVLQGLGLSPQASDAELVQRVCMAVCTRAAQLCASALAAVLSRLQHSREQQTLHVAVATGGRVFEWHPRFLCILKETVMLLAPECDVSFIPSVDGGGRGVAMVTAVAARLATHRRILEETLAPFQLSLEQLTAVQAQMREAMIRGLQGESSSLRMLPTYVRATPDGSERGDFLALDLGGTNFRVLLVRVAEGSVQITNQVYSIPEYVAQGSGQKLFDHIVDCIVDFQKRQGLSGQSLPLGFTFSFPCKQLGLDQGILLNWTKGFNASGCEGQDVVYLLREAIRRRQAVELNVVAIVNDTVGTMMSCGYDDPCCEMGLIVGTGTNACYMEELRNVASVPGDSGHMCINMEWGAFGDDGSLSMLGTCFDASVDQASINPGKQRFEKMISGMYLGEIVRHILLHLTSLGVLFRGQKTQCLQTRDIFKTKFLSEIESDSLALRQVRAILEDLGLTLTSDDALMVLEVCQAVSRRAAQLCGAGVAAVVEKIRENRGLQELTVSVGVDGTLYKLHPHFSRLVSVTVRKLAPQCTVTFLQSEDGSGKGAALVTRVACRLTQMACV
Method in brief: (§1)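 Hexokinase activity read at 22 °C as A340 change, coupled to glucose-6-phosphate dehydrogenase, in 0.05 M Tris-HCl pH 7.6 with 6.6 mM MgCl2, 10 mM α-D-glucose and 0.93 mM NADP. Donor was 5.0 mM MgATP derivative (1:1 Mg complex) in place of ATP. Yeast HK was isoelectric-focused. Rat HK I and III came from electrofocused liver extract, HK II from dialysed muscle extract.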

[2] = molecular target: T1, Hexokinase-3 (Rattus norvegicus); assay: Time dependent inhibition of Hexokinase type III activity after 6 h, at 22 degrees celsius, at 5 mM
Saccharomyces cerevisiae [3] = assay: Substrate activity against yeast hexokinase as 1:1 Mg complexes at 5.0 mM; method in brief: as §1
[4] = Tested for the velocity of 2.8 mM compound relative to that of 2.8 mM MgATP in the assay
Method in brief: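 E. coli TK substrate test. 0.5 h after adding inhibitor, the mixture was diluted to 2.8 mM derivative in thymidine assay medium without ATP and with 1.42 mM MnCl2. Incubated 15 min at 37 °C, in the linear range. [14C]TMP formed was compared with that from 2.8 mM ATP under the same conditions.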

[5] = molecular target: T2, Hexokinase-1 (Rattus norvegicus) (UniProt P05708); assay: Substrate activity for rat hexokinase I as 1:1 Mg complex at 5.0 mM; method in brief: as §1
T2 sequence (whole entry): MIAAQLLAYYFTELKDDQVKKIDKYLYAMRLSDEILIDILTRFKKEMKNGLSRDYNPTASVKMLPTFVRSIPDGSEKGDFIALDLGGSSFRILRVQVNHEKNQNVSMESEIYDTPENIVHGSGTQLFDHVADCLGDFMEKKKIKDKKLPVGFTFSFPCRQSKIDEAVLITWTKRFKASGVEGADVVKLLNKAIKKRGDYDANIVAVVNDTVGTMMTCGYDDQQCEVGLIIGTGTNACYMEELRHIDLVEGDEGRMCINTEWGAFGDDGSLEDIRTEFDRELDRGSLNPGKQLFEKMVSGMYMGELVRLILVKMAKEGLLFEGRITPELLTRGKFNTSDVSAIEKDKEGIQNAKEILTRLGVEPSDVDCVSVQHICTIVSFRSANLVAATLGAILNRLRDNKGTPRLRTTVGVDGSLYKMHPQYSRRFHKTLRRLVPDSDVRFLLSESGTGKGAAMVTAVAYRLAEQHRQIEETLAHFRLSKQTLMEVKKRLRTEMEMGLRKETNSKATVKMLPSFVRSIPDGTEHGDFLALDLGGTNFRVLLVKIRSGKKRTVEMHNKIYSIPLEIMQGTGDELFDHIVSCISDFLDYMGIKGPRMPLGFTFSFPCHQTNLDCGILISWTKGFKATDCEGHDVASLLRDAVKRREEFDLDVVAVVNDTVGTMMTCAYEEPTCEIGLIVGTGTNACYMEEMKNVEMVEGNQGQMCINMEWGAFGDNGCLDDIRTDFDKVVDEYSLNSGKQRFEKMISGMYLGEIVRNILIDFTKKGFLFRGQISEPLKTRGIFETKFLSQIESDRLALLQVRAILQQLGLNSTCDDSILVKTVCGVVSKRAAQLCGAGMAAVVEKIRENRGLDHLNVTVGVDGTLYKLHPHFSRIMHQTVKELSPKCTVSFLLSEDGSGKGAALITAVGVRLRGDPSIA

[6] = molecular target: Thymidine kinase (Escherichia coli) (UniProt P23331); assay: Compound was tested for the initial inhibition of thymidine kinase by 1.4 mM compound in the presence of 5.7 mM ATP in Escherichia coli
Saccharomyces cerevisiae [7] = assay: Compound was tested for time dependent inhibition of hexokinase activity after 6 hr, at 22 degrees celsius, with 5 mM ATP derivative in yeast hexokinase
[8] = molecular target: T2, Hexokinase-1 (Rattus norvegicus); assay: Time dependent inhibition of Hexokinase type I activity after 6 h, at 22 degrees celsius, at 5 mM compound
[9] = molecular target: T3, Hexokinase-2 (Rattus norvegicus) (UniProt P27881); assay: Substrate activity against Rat hexokinase II as 1:1 Mg complex at 5.0 mM; method in brief: as §1
T3 sequence (whole entry): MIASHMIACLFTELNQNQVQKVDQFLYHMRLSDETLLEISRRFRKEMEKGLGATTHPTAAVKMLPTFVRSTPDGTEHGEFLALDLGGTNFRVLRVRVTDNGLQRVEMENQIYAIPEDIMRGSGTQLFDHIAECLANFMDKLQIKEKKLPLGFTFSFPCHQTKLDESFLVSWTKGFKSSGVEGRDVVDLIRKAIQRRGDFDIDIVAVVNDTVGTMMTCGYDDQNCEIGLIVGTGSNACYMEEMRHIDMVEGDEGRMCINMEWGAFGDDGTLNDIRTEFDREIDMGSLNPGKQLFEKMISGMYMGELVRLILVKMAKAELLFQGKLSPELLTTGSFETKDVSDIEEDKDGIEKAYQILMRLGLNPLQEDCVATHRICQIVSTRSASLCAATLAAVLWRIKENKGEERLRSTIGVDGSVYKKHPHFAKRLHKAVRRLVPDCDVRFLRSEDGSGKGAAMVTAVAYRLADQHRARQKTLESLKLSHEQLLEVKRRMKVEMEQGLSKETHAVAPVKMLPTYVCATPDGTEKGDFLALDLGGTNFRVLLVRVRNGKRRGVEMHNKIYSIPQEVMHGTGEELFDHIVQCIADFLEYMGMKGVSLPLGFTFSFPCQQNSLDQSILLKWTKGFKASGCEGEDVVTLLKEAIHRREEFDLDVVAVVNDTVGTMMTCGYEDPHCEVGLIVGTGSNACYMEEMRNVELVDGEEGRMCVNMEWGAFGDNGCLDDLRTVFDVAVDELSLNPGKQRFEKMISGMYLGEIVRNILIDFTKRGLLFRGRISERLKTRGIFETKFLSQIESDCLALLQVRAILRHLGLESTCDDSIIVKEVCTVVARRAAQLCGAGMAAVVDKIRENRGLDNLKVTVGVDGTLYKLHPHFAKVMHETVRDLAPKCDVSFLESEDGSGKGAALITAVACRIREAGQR

[10] = molecular target: T3, Hexokinase-2 (Rattus norvegicus); assay: Time dependent inhibition of hexokinase 2 activity after 6 h, at 5 mM compound
[11] = molecular target: Thymidine kinase (Escherichia coli) (UniProt P23331); assay: Compound was tested for the lose of thymidine kinase activity after 6 h, at 0 degrees celsius, with 10 mM ATP derivative. values were expressed in percent
[12] = molecular target: Thymidine kinase (Escherichia coli) (UniProt P23331); assay: Compound was tested for the initial inhibition of thymidine kinase by 1.4 mM compound in the presence of 5.7 mM ATP
[13] = molecular target: Thymidine kinase (Escherichia coli) (UniProt P23331); assay: Compound tested for the loss of thymidine kinase activity from Escherichia coli after 6 hr at 0 degrees C at 10 mM
[14] = molecular target: T1, Hexokinase-3 (Rattus norvegicus); assay: Time dependent inhibition of Hexokinase type III activity after 6 hr, at 22 degrees celsius, at 5 mM compound
[15] = Extent of inactivation caused by the compound was reported.; type: functional
Saccharomyces cerevisiae [16] = assay: Time dependent inhibition of hexokinase activity after 6 hr, at 22 degrees celsius, with 5 mM ATP derivative in yeast.
[17] = molecular target: T1, Hexokinase-3 (Rattus norvegicus); assay: Time dependent inhibition of Hexokinase type III activity after 6 h, at 0 degrees celsius, at 10 mM
[18] = molecular target: T3, Hexokinase-2 (Rattus norvegicus); assay: Time dependent inhibition of hexokinase 2 activity after 6 h, at 10 mM compound
[19] = molecular target: T2, Hexokinase-1 (Rattus norvegicus); assay: Time dependent inhibition of Hexokinase type I activity after 6 h, at 0 degrees celsius, at 10 mM compound
[20] = molecular target: Thymidine kinase (Escherichia coli) (UniProt P23331); assay: Compound was tested for the initial inhibition of Thymidine kinase by 1.4 mM compound in the presence of 5.7 mM ATP
[21] = molecular target: T2, Hexokinase-1 (Rattus norvegicus); assay: Time dependent inhibition of Hexokinase, type I activity after 6 h, at 22 degrees celsius, at 5 mM compound
Saccharomyces cerevisiae [22] = assay: Compound was tested for time dependent inhibition of hexokinase activity after 6 h at 22 degrees celsius, with 5 mM compound in yeast hexokinase
[23] = molecular target: Thymidine kinase (Escherichia coli) (UniProt P23331); assay: Compound was tested for the loss of Thymidine kinase activity from Escherichia coli after 6 h at 0 degrees C at 10 mM
[24] = molecular target: Thymidine kinase (Escherichia coli) (UniProt P23331); assay: Compound was tested for the loss of thymidine kinase activity from Escherichia coli after 6 hr at 0 degrees C at 10 mM

Thymidine kinase (Escherichia coli), sequence (P23331 whole entry, looked up): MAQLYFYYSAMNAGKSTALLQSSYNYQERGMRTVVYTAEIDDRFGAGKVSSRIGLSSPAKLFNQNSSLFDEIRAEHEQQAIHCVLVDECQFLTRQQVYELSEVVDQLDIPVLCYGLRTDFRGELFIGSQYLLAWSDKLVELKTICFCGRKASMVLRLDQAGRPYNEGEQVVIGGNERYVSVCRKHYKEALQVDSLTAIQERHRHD

SMILES: O=C(CI)NCCNc1ncnc2c1ncn2[C@@H]1O[C@H](COP(=O)(O)OP(=O)(O)OP(=O)(O)O)[C@@H](O)[C@H]1O
- Relative velocity [1]: 0.5
- inhibition [2]: 0%
- Relative velocity (Saccharomyces cerevisiae [3]): 0.75
- Velocity [4]: 35%
- Relative velocity [5]: 0.58
- inhibition [6]: 3%
- inhibition (Saccharomyces cerevisiae [7]): 0%
- inhibition [8]: 0%
- Relative velocity [9]: 0.34
- inhibition [10]: 0%
- inhibition [11]: 0%

SMILES: O=C(CI)NCCCCCCNc1ncnc2c1ncn2[C@@H]1O[C@H](COP(=O)(O)OP(=O)(O)OP(=O)(O)O)[C@@H](O)[C@H]1O
- inhibition [12]: 0%
- inhibition [13]: 0%
- inhibition [14]: 33%
- Inactivation [15]: > 90%
- inhibition [10]: 35%

SMILES: O=C(CI)NCCCCCCCNc1ncnc2c1ncn2[C@@H]1O[C@H](COP(=O)(O)OP(=O)(O)OP(=O)(O)O)[C@@H](O)[C@H]1O
- inhibition [2]: 20%
- Velocity [4]: 38%
- inhibition [6]: 10%
- inhibition [8]: 20%
- inhibition [10]: 30%
- inhibition (Saccharomyces cerevisiae [16]): 22%
- inhibition [11]: 0%

SMILES: O=C(CI)NCC(=O)NCCCCCCNc1ncnc2c1ncn2[C@@H]1O[C@H](COP(=O)(O)OP(=O)(O)OP(=O)(O)O)[C@@H](O)[C@H]1O
- Relative velocity [1]: 2.06
- inhibition [17]: 0%
- Relative velocity (Saccharomyces cerevisiae [3]): 0.52
- Velocity [4]: 63%
- Relative velocity [5]: 0.92
- inhibition [18]: 0%
- Relative velocity [9]: 0.63
- inhibition [19]: 0%

SMILES: O=C(CI)NCCCNc1ncnc2c1ncn2[C@@H]1O[C@H](COP(=O)(O)OP(=O)(O)OP(=O)(O)O)[C@@H](O)[C@H]1O
- inhibition [2]: 0%
- Velocity [4]: 32%
- inhibition [20]: 6%
- inhibition [10]: 0%
- inhibition [21]: 0%
- inhibition (Saccharomyces cerevisiae [22]): 0%
- inhibition [23]: 0%

SMILES: O=C(CI)NCCCCCC(=O)NCCCCCCNc1ncnc2c1ncn2[C@@H]1O[C@H](COP(=O)(O)OP(=O)(O)OP(=O)(O)O)[C@@H](O)[C@H]1O
- inhibition [12]: 8%
- Relative velocity [1]: 1.37
- inhibition [2]: 0%
- Relative velocity (Saccharomyces cerevisiae [3]): 1.02
- Velocity [4]: 37%
- Relative velocity [5]: 1.25
- inhibition (Saccharomyces cerevisiae [7]): 0%
- inhibition [8]: 0%
- Relative velocity [9]: 0.63
- inhibition [10]: 0%
- inhibition [24]: 0%

SMILES: O=C(CI)NCCCCNc1ncnc2c1ncn2[C@@H]1O[C@H](COP(=O)(O)OP(=O)(O)OP(=O)(O)O)[C@@H](O)[C@H]1O
- inhibition [12]: 39%
- inhibition [13]: 0%
- Velocity [4]: 68%
- inhibition [14]: 0%
- inhibition [10]: 0%
- inhibition (Saccharomyces cerevisiae [16]): 0%

SMILES: NC(=O)CI.Nc1ncnc2c1ncn2[C@@H]1O[C@H](COP(=O)(O)OP(=O)(O)OP(=O)(O)O)[C@@H](O)[C@H]1O
- inhibition [2]: 0%
- inhibition [8]: 5%
- inhibition [10]: 7%
- inhibition (Saccharomyces cerevisiae [22]): 0%
